Reference: paper PMC10785664 (ACS Omega, 2023)

Tested on: A549 cells
Assay: MTT cell viability, antiproliferative action on A549 cells
Type: cell-based
Conditions: Homo sapiens, A549, 72 h, read-out: % cell viability
How it was run: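 A549 cells in DMEM with 10% FBS and 1% penicillin-streptomycin (37 °C, 5% CO₂) were grown to 90% confluence, seeded at 2.5 × 10⁴ cells/mL in 96-well plates and left 24 h. Dosing solutions at 25, 50 and 100 µg/mL in PBS/0.2% DMSO were added in triplicate, followed by 72 h incubation. MTT (5 mg/mL) was added for 4 h, then acid-isopropanol overnight. A570/620 was read; viability was blank-corrected relative to untreated controls.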

Structure (SMILES): CC(=O)O[C@H]1C(=O)[C@@]2(C)[C@H]([C@H](OC(=O)c3ccccc3)[C@]3(O)C[C@H](OC(=O)[C@H](O)[C@@H](NC(=O)c4ccccc4)c4ccccc4)C(C)=C1C3(C)C)[C@]1(OC(C)=O)CO[C@@H]1C[C@@H]2O [PTX, paclitaxel]
- viability at 25 µg/mL: 31.2%
- viability at 50 µg/mL: 26.5%
- viability at 100 µg/mL: 20.2%
